# ChEMBL document CHEMBL5661964, “Selective in vivo and in vitro effects of a small molecule inhibitor of cyclin-dependent kinase 4” (J Natl Cancer Inst, 2001)
# Calls of active or inactive are those of the source. No cut-off for these calls is given here.
# Tests used:
# [1] = system: HCT-116; experiment: Antitumor activity against human HCT-116 cells xenografted in nude mouse assessed as decrease tumor volume at 75 mg/kg, iv administered once per week measured after 29 days; format: functional, organism-based; details: time 29.0 day
# How it was run: (§1)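 Female BALB/c nu/nu mice (19–21 g) received 0.1 mL of HCT116 suspension (1 × 10^7 viable cells/mL, Hanks' buffer) s.c. At day 20 (tumours ~100 mm3), they were randomised into groups of eight. Dosing was i.v. via lateral tail vein at 10 mL/kg for 29 days. Blinded caliper volumes (L × W² × π/6) were taken every 2–4 days. Comparison to […] vehicle controls used one-way ANOVA/Dunnett; log-volume slopes gave growth rate.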
# [2] = system: HCT-116; experiment: Antitumor activity against human HCT-116 cells xenografted in nude mouse assessed as decrease tumor growth at 75 mg/kg, iv administered once per week measured after 29 days; format: functional, organism-based; details: time 29.0 day; how it was run: as §1
smiles,measurement,setting,value
O=c1[nH]cc(F)c(=O)[nH]1,Activity,[1],Active
same,Activity,[2],Active
